The nature of test [1]: Her2 expression decrease, cell viability multiplex – SKBR3 breast tumor cells, AlphaScreen, ATP viability, primary screen (AID 461;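 active = Her2 level under about 52% in both replicate screens, with viability over 70% of control, limit read from the data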;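 for Her2 level: lower value means less Her2 protein in the cells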;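 for viability: percent of carrier control wells set as 100% viability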). Particulars: SKBR3 Her2 protein level, 18-24 h, measured here: SKBR3 viability, ATP luminescence, at 10 µM. A general note: Alpha assays give light when donor and acceptor beads are brought close together.
Test [2] concerns the target Receptor tyrosine-protein kinase erbB-2 (Homo sapiens) (UniProt P04626). The test is described as above. Particulars: 18-24 h, at 10 µM, stronger effect = lower value.
Test [3] is described as follows: reduced viability of SK-BR-3 breast cancer cells – cell-based, 24 h, human, pilot screen (AID 572;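 active = viability at or below 10% of carrier control in both of two separate runs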;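 note: compound exposure lasted between 18 and 24 h rather than exactly 24 h; 100% = carrier-treated control wells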). The note with it: SK-BR-3 viability, CellTiter-Glo luminescence, at 10 µM, stronger effect = lower value.
Test [4] is described as follows: HUVEC growth inhibition – cell-based, human, primary screen (AID 575;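 active = viability at or below 30% in both replicate assays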;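 note: 100% = median of untreated cell wells with 0.1% DMSO on each plate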). The note with it: HUVEC proliferation, CellTiter-Glo luminescence, 72 h; at 10 µM; stronger effect = lower value. The method, boiled down: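 Assay system: primary human umbilical vein endothelial cells / Buffer or medium: endothelial basal medium with 2% FBS plus growth supplements / Compound dosing: one dose, 10 µM final, 0.1% DMSO / Timing: 72 h treatment at 37 °C / Signal: CTG luminescence / Benchmarks: 32 DMSO-only cell-control wells (high), 32 MePR drug-control wells (low) per plate / Plate: collagen-coated 384-well format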
On the technique in general: ATP-based viability assays read luminescence as a measure of living cells.

A short description of test [5]: H69AR cell proliferation blockers – human, duplicate replicates, primary screen (AID 580;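 active = viability at or under a set limit in both replicates, limit being median viability minus 3 SD, cut at about 48% in these data, passing the limit was not always enough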;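 note: 100% = mean luminescence of untreated wells and 0% = no signal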). Particulars: H69AR lung tumor cells viability, ATP luminescence, 72 h; at 10 µM; stronger effect = lower value.
Test [6] is described as follows: MRP1 drug-resistance reversers in H69AR cells – cell-based, doxorubicin co-treatment, pilot screen (AID 601;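 active = viability loss from added drug above about 55%, and viability with drug at most 40%, in both replicates, limit read from the data, passing the limit was not always enough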). Particulars: CellTiter-Glo, 72 h, at 10 µM; for differential viability (reversal): stronger effect = higher value.
A short description of test [7]: yeast transport mutant growth inhibition pilot in 384-well plates, post-Golgi transport modulator project (AID 636; in the data active = inhibition above about 31%). The note with it: absorbance 615 nm, about 18 h, stronger effect = higher value.
Test [8] in a line: growth suppression of yeast trafficking mutant, preliminary HTS, modulators of trafficking downstream of Golgi apparatus project, 1536-format plate, OD 615 nm (AID 637). The note with it: yeast transport mutant growth, absorbance 615 nm, 18 h; stronger effect = higher value.
The mark [9] stands for this setting: H69AR cells + 2 uM doxorubicin, measured here: viability with 2 uM doxorubicin, stronger effect = lower value.
Where [10] appears, read: H69AR cells, compound alone cytotoxicity.

Active and inactive are the calls of the source. Cut-off read from the data, not from the text of the source, unless noted: active = inhibition above about 30%; inactive = the rest.

Chain of Receptor tyrosine-protein kinase erbB-2 (Homo sapiens) (P04626 whole entry, looked up): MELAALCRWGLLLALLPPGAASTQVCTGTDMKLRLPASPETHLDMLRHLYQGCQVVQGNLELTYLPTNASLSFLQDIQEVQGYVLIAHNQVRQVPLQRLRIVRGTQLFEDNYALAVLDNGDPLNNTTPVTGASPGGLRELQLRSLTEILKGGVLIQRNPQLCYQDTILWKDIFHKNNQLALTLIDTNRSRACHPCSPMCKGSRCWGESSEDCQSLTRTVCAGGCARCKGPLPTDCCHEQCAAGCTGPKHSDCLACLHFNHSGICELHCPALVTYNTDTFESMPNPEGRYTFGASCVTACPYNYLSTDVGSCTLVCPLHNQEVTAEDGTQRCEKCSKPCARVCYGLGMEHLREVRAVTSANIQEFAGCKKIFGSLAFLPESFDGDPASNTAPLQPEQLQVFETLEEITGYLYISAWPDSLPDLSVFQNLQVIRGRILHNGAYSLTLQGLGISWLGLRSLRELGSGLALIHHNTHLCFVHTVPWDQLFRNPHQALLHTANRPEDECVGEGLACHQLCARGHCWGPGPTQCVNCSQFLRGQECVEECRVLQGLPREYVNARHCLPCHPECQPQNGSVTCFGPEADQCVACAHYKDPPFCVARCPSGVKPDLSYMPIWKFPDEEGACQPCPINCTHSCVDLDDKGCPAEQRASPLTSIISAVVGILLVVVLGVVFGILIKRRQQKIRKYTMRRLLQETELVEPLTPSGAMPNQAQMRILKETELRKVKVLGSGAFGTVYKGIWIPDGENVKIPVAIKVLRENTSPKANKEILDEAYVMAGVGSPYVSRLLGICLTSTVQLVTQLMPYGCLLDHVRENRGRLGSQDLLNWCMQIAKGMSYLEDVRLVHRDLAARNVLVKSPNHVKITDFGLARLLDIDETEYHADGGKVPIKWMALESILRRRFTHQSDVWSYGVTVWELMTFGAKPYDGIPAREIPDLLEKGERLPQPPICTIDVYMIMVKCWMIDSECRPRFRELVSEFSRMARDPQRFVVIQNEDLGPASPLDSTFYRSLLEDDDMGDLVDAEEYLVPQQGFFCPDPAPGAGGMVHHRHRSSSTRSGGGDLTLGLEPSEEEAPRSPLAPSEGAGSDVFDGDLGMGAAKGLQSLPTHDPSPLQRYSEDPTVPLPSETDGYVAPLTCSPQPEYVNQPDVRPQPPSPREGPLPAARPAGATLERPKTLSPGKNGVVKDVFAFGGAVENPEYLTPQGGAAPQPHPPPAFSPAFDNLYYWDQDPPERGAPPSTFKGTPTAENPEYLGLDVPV

With `N/C(Cn1nnc(-c2ccccc2)n1)=N\O`, the viability in test [1] was 97%; in test [3], 97% (inactive); in test [4], 112% (inactive); in test [5], 107% (inactive); in test [6] (setting [9]), 96.3%; in test [6] (setting [10]) it was 107%. In addition, the Her2 level in test [2] was 87.5% (inactive). In test [6] (H69AR cells + 2 uM doxorubicin), the differential viability (reversal) was 11% (inactive). Besides, the inhibition in test [7] is -2.5% (inactive); in test [8] it was -5.08% (inactive).
As to `CN(C)c1cccc(NC(=O)CCc2ccccc2)c1`, the viability in test [1] was 86%; in test [3], 86% (inactive); in test [4], 89.9% (inactive); in test [5], 94.5% (inactive); in test [6] (setting [9]) it was 102%; in test [6] (setting [10]), 94.5%. Moreover, the Her2 level in test [2] is 90% (inactive). The differential viability (reversal) in test [6] (H69AR cells + 2 uM doxorubicin) is -7.99% (inactive). Besides, the inhibition in test [7] is -5.89% (inactive); in test [8], 2.38% (inactive).
For the compound `CCCc1cc(Nc2cccc(OC)c2)n2ncnc2n1`, the viability in test [1] was 83%; in test [3], 83% (inactive); in test [4], 94.6% (inactive); in test [5] it was 81.2% (inactive); in test [6] (setting [9]), 81.8%; in test [6] (setting [10]) it was 81.2%. In addition, in test [2], the Her2 level was 129% (inactive). The differential viability (reversal) in test [6] (H69AR cells + 2 uM doxorubicin) was -0.635% (inactive). In addition, the inhibition in test [7] was -4.1% (inactive); in test [8], -5% (inactive).
As to `Nc1nc2n(n1)C(c1cccc(Cl)c1)CC(c1ccc(F)cc1)N2` (stereo not given), the viability in test [1] is 86.5%; in test [3], 86.5% (inactive); in test [4], 106% (inactive); in test [5], 100% (inactive); in test [6] (setting [9]), 111%; in test [6] (setting [10]) it was 100%. Further, the Her2 level in test [2] was 97.5% (inactive). Moreover, the differential viability (reversal) in test [6] (H69AR cells + 2 uM doxorubicin) is -10.5% (inactive). In addition, the inhibition in test [7] was -5.47% (inactive); in test [8] it was -0.83% (inactive).
As to `CN(CC(O)COc1ccc(OCC(O)CN(C)C2CCCCC2)cc1)C1CCCCC1` (stereo not given), the viability is 88% in test [1]; 88% (inactive) in test [3]; 65.5% (inactive) in test [4]; 89.9% (inactive) in test [5]; 79.5% in test [6] (setting [9]); 89.9% in test [6] (setting [10]). Also, the Her2 level in test [2] was 82% (inactive). Further, in test [6] (H69AR cells + 2 uM doxorubicin), the differential viability (reversal) is 10.4% (inactive). Moreover, the figures for the inhibition in test [7] and in test [8] were -5.66% (inactive) and 4.6% (inactive), respectively.
As for `O=C(O)c1ccccc1C(=O)Nc1ccccc1`, the viability in test [1] was 121%; in test [3] it was 121% (inactive); in test [4] it was 103% (inactive); in test [5], 105% (inactive); in test [6] (setting [9]), 92.8%; in test [6] (setting [10]) it was 105%. Further, the Her2 level in test [2] is 124% (inactive). Besides, the differential viability (reversal) in test [6] (H69AR cells + 2 uM doxorubicin) is 12.1% (inactive). Moreover, the inhibition is -6.97% (inactive) in test [7] and -2.13% (inactive) in test [8].
Consider `Cc1cc(C)n2nc(SCC(=O)N(C)c3ccccc3)nc2n1`, for which the viability was 89.5% in test [1]; 89.5% (inactive) in test [3]; 94.8% (inactive) in test [4]; 104% (inactive) in test [5]; 102% in test [6] (setting [9]); 104% in test [6] (setting [10]). Further, in test [2], the Her2 level is 87% (inactive). Moreover, the differential viability (reversal) in test [6] (H69AR cells + 2 uM doxorubicin) is 1.41% (inactive). Besides, the inhibition is -7.57% (inactive) in test [7] and 6.39% (inactive) in test [8].
Regarding `CN(C)S(=O)(=O)c1ccc(C(=O)N2CCCC2c2nc3ccccc3s2)cc1` (stereo not given), the viability is 98% in test [1]; 98% (inactive) in test [3]; 91.1% (inactive) in test [4]; 94.9% (inactive) in test [5]; 92.9% in test [6] (setting [9]); 94.9% in test [6] (setting [10]). For the same compound, the Her2 level in test [2] was 127% (inactive). In addition, the differential viability (reversal) in test [6] (H69AR cells + 2 uM doxorubicin) was 1.97% (inactive). For the same compound, the inhibition in test [7] is -1.49% (inactive); in test [8], 3.93% (inactive).
In the case of `CCn1c(SCC(=O)c2ccc(Cl)cc2)nnc1-c1ccoc1C`, the viability in test [1] was 118%; in test [3], 118% (inactive); in test [4], 98.2% (inactive); in test [5] it was 93.6% (inactive); in test [6] (setting [9]), 89.6%; in test [6] (setting [10]) it was 93.6%. The Her2 level in test [2] was 104% (inactive). The differential viability (reversal) in test [6] (H69AR cells + 2 uM doxorubicin) was 4% (inactive). For the same compound, the inhibition in test [7] is -2.84% (inactive); in test [8] it was -0.98% (inactive).
Turning to `Cc1cc(=O)[nH]c(SCC(=O)NCc2ccco2)n1`, the viability in test [1] is 95%; in test [3], 95% (inactive); in test [4], 88.6% (inactive); in test [5], 94.6% (inactive); in test [6] (setting [9]) it was 100%; in test [6] (setting [10]), 94.6%. Further, the Her2 level in test [2] is 106% (inactive). Besides, in test [6] (H69AR cells + 2 uM doxorubicin), the differential viability (reversal) is -5.85% (inactive). Besides, the results for the inhibition in test [7] and in test [8] were -5.48% (inactive) and -2.38% (inactive), respectively.
As for `CC(C)[C@H](NC(=O)NCc1ccc(Cl)cc1)C(=O)O`, the viability in test [1] was 86%; in test [3] it was 86% (inactive); in test [4], 89.1% (inactive); in test [5] it was 103% (inactive); in test [6] (setting [9]) it was 91.9%; in test [6] (setting [10]), 103%. For the same compound, in test [2], the Her2 level was 77% (inactive). For the same compound, the differential viability (reversal) in test [6] (H69AR cells + 2 uM doxorubicin) was 11.2% (inactive). Also, the inhibition was -4% (inactive) in test [7] and -4.75% (inactive) in test [8].
In the case of `COc1ccc(-c2cn3cc(C)ccc3n2)cc1OC`, the viability was 108% in test [1]; 108% (inactive) in test [3]; 91.5% (inactive) in test [4]; 63.7% (inactive) in test [5]; 63.1% in test [6] (setting [9]); 63.7% in test [6] (setting [10]). Also, in test [2], the Her2 level was 88% (inactive). For the same compound, the differential viability (reversal) in test [6] (H69AR cells + 2 uM doxorubicin) is 0.63% (inactive). Moreover, the inhibition in test [7] was -5.26% (inactive); in test [8] it was -1.64% (inactive).
As for `Cn1c(=O)cc(SCC(=O)NCC2CCCO2)c2ccc(Cl)cc21` (stereo not given), the viability in test [1] is 88.5%; in test [3] it was 88.5% (inactive); in test [4], 89% (inactive); in test [5], 85.1% (inactive); in test [6] (setting [9]), 89.1%; in test [6] (setting [10]) it was 85.1%. Also, the Her2 level in test [2] is 88% (inactive). The differential viability (reversal) in test [6] (H69AR cells + 2 uM doxorubicin) is -4% (inactive). The inhibition was -0.26% (inactive) in test [7] and -3.71% (inactive) in test [8].
`Cn1cccc1Cc1nnc(SCC(=O)Nc2ccccc2F)n1CCc1ccccc1`: the viability in test [1] was 78.5%; in test [3], 78.5% (inactive); in test [4], 89.4% (inactive); in test [5], 83.7% (inactive); in test [6] (setting [9]) it was 82.1%; in test [6] (setting [10]) it was 83.7%. Further, the Her2 level in test [2] was 91% (inactive). The differential viability (reversal) in test [6] (H69AR cells + 2 uM doxorubicin) was 1.68% (inactive). Moreover, the inhibition in test [7] is 1.15% (inactive); in test [8], 2.67% (inactive).
Take `COCCn1nnnc1C(c1cc2cc(C)cc(C)c2[nH]c1=O)N1CCN(c2ccccc2F)CC1` (stereo not given): the viability is 102% in test [1]; 102% (inactive) in test [3]; 78.4% (inactive) in test [4]; 80.9% (inactive) in test [5]; 86.3% in test [6] (setting [9]); 80.9% in test [6] (setting [10]). Further, the Her2 level in test [2] is 81.5% (inactive). Also, the differential viability (reversal) in test [6] (H69AR cells + 2 uM doxorubicin) was -5.39% (inactive). The inhibition in test [7] was -4% (inactive); in test [8] it was 1.8% (inactive).
With `COc1ccc(CC(=O)OCn2nnc3ccccc3c2=O)cc1`, the viability in test [1] was 101%; in test [3] it was 101% (inactive); in test [4], 90.5% (inactive); in test [5], 98% (inactive); in test [6] (setting [9]), 101%; in test [6] (setting [10]), 98%. In test [2], the Her2 level was 86% (inactive). Also, the differential viability (reversal) in test [6] (H69AR cells + 2 uM doxorubicin) was -3.25% (inactive). In addition, the figures for the inhibition in test [7] and in test [8] were -5.6% (inactive) and -5.56% (inactive), respectively.

Broadly, the viability is a read-out of living cells in per cent, often relative to untreated cells. A word on the inhibition: it is the drop in the measured response relative to a control, in per cent.
